Reference: ChEMBL document CHEMBL1143614, “Structure-activity relationships of the unique and potent agouti-related protein (AGRP)-melanocortin chimeric Tyr-c[beta-Asp-His-DPhe-Arg-Trp-Asn-Ala-Phe-Dpr]-Tyr-NH2 peptide template” (J Med Chem, 2005)
Blank lines part the entries; values can stand above or below the compound they belong to. Where a SMILES comes first, the peptide text is derived from it. Bridges are numbered along the chain shown (N, C = ends).

Columns and labels:
[1] = target: Melanocortin receptor 3 (Mus musculus) (UniProt P33033); experiment: Agonist activity for mouse Melanocortin-3 receptor; format: functional
Outline: (§1)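 HEK-293 cells stably expressing mouse melanocortin receptors (G418-selected) were transiently transfected with a CRE/β-galactosidase reporter. 48 h after transfection, cells were stimulated for 6 h with peptide (10^-4 to 10^-12 M) or forskolin (10^-4 M) in DMEM with 0.1 mg/mL BSA and 0.1 mM IBMX. Lysates were incubated with ONPG at 37° and read at OD405. Signals were normalized to relative protein (OD595) and to forskolin response. EC50 came from nonlinear least-squares fits of duplicate experiments in quadruplet or more.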

[2] = target: Melanocortin receptor 3 (Mus musculus) (UniProt P33033); experiment: Relative percent of stimulatory activity for mouse Melanocortin-3 receptor at 100 uM; outline: as §1
[3] = target: Melanocortin receptor 3 (Mus musculus) (UniProt P33033); experiment: Antagonist activity for mouse Melanocortin-3 receptor; format: functional
[4] = target: Melanocortin receptor 4 (Mus musculus) (UniProt P56450); experiment: Partial agonist concentration for mouse Melanocortin-4 receptor; format: functional
Melanocortin receptor 5 = Melanocortin receptor 5 (Mus musculus, UniProt P41149); experiment: Effective concentration for mouse Melanocortin-5 receptor
Melanocortin receptor 4 = Melanocortin receptor 4 (Mus musculus, UniProt P56450); experiment: Effective concentration for mouse Melanocortin-4 receptor
Outline: (§2)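 HEK-293 cells stably expressing the mouse receptor (G418 selection), transiently transfected with a CRE/β-galactosidase reporter. Forskolin (10^-4 M) served as the control. After lysis, ONPG was added at 37° and OD405 was read. Signals were normalized to protein content and forskolin; EC50 came from a nonlinear least-squares fit, duplicate or more independent experiments in quadruplicate.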

[5] = target: Melanocyte-stimulating hormone receptor (Mus musculus, UniProt Q01727); experiment: Effective concentration for mouse Melanocortin-1 receptor
[6] = target: Melanocortin receptor 3 (Mus musculus) (UniProt P33033); experiment: Partial agonist activity towards mouse Melanocortin-3 receptor; format: functional; outline: as §1
Melanocortin receptor 3 = Melanocortin receptor 3 (Mus musculus, UniProt P33033); experiment: Effective concentration for mouse Melanocortin-3 receptor; outline: as §2
Mus musculus = organism: Mus musculus; experiment: Relative effective concentration for Melanocortin-3 and Melanocortin-4 receptors
[7] = target: Melanocortin receptor 4 (Mus musculus) (UniProt P56450); experiment: Partial agonist activity towards mouse Melanocortin-4 receptor; format: functional; outline: as §1
[8] = target: Melanocortin receptor 4 (Mus musculus) (UniProt P56450)

Chain of Melanocortin receptor 4 (Mus musculus) (P56450 whole entry): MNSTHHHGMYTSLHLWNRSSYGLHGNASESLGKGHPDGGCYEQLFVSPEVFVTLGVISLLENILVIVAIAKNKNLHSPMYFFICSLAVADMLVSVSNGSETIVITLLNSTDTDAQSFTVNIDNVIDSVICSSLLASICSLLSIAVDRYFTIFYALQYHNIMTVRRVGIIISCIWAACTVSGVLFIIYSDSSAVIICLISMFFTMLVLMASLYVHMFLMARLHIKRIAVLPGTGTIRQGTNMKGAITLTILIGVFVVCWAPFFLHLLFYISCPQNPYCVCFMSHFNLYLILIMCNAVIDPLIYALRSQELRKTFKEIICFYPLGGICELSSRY
Chain of Melanocortin receptor 4 (P56450 whole entry): as above
Chain of Melanocortin receptor 5 (P41149 whole entry): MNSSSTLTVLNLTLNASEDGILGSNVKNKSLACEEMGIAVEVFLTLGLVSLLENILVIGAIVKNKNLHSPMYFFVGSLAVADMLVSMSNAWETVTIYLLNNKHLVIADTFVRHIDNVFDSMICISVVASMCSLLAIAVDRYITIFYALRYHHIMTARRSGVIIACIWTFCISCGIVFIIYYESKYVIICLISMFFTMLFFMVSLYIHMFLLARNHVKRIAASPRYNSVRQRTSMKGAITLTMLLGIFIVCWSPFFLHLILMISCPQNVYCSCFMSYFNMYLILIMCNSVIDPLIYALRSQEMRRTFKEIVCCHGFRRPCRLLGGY
Chain of Melanocortin receptor 3 (P33033 whole entry): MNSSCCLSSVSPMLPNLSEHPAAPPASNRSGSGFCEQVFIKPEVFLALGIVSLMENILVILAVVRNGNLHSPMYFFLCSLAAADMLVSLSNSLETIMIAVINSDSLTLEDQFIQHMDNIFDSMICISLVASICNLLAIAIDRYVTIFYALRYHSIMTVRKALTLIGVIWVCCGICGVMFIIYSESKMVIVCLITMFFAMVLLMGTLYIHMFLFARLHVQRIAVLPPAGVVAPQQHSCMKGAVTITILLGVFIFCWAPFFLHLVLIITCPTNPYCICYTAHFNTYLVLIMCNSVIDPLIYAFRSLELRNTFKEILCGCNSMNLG
Chain of Melanocortin receptor 3 (Mus musculus) (P33033 whole entry): as above
Chain of Melanocyte-stimulating hormone receptor (Q01727 whole entry): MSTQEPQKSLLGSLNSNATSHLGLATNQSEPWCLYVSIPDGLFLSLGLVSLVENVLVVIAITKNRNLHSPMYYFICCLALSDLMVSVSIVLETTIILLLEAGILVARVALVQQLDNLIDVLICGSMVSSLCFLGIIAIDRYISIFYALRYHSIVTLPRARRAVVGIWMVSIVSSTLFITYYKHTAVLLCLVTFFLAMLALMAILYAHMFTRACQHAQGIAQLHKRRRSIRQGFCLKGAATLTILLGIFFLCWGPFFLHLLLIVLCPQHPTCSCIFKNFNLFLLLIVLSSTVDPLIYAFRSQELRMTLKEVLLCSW

- pA2 [1]: 6.4
- SA [2]: 40%
Compound: C[C@@H]1NC(=O)[C@H](CC(N)=O)NC(=O)[C@H](Cc2c[nH]c3ccccc23)NC(=O)[C@H](CCCN=C(N)N)NC(=O)[C@@H](Cc2ccccc2)NC(=O)C2(CCc3ccccc3C2)NC(=O)[C@@H](NC(=O)[C@@H](N)Cc2ccc(O)cc2)CC(=O)N([C@@H](Cc2ccc(O)cc2)C(N)=O)[C@@](C)(C(=O)O)NC(=O)[C@H](Cc2ccccc2)NC1=O (mixture of isomers)

- pA2 [3]: 8.2
- pA2 [4]: 9.1
Compound: C[C@@H]1NC(=O)[C@H](CC(N)=O)NC(=O)[C@H](Cc2c[nH]c3ccccc23)NC(=O)[C@H](CCCN=C(N)N)NC(=O)[C@@H](Cc2ccc3ccccc3c2)NC(=O)[C@H](Cc2c[nH]cn2)NC(=O)[C@@H](NC(=O)[C@@H](N)Cc2ccc(O)cc2)CC(=O)N([C@@H](Cc2ccc(O)cc2)C(N)=O)[C@@](C)(C(=O)O)NC(=O)[C@H](Cc2ccccc2)NC1=O

- SA [2]: 60%
Compound: C[C@@H]1NC(=O)[C@H](CC(N)=O)NC(=O)[C@H](Cc2c[nH]c3ccccc23)NC(=O)[C@H](CCCN=C(N)N)NC(=O)[C@H](C)NC(=O)[C@H](Cc2c[nH]cn2)NC(=O)[C@@H](NC(=O)[C@@H](N)Cc2ccc(O)cc2)CC(=O)N([C@@H](Cc2ccc(O)cc2)C(N)=O)[C@@](C)(C(=O)O)NC(=O)[C@H](Cc2ccccc2)NC1=O

Compound: C[C@@H]1NC(=O)[C@H](CC(N)=O)NC(=O)[C@H](Cc2c[nH]c3ccccc23)NC(=O)[C@H](CCCN=C(N)N)NC(=O)[C@@H](Cc2ccccc2)NC(=O)C2(CCc3ccccc3C2)NC(=O)[C@@H](NC(=O)[C@@H](N)Cc2ccc(O)cc2)CC(=O)NC[C@@H](C(=O)N[C@@H](Cc2ccc(O)cc2)C(N)=O)NC(=O)[C@H](Cc2ccccc2)NC1=O (mixture of isomers)
- EC50 (Melanocortin receptor 5): 0.44 µM
- EC50 (Melanocortin receptor 4): 0.115 µM
- EC50 [5]: 0.69 µM

Compound: C[C@@H]1NC(=O)[C@H](CC(N)=O)NC(=O)[C@H](Cc2c[nH]c3ccccc23)NC(=O)[C@H](CCCCN)NC(=O)[C@@H](Cc2ccccc2)NC(=O)[C@H](Cc2c[nH]cn2)NC(=O)[C@@H](NC(=O)[C@@H](N)Cc2ccc(O)cc2)CC(=O)NC[C@@H](C(=O)N[C@@H](Cc2ccc(O)cc2)C(N)=O)NC(=O)[C@H](Cc2ccccc2)NC1=O
- EC50 (Melanocortin receptor 5): 0.8 µM
- EC50 (Melanocortin receptor 4): 8.6 µM
- EC50 [5]: 0.68 µM

- pA2 [6]: 7.2
Compound: C[C@@H]1NC(=O)[C@H](CC(N)=O)NC(=O)[C@H](Cc2c[nH]c3ccccc23)NC(=O)[C@H](CCCN=C(N)N)NC(=O)[C@@H](Cc2ccccc2)NC(=O)[C@H](Cc2ccccc2)NC(=O)[C@@H](NC(=O)[C@@H](N)Cc2ccc(O)cc2)CC(=O)N([C@@H](Cc2ccc(O)cc2)C(N)=O)[C@@](C)(C(=O)O)NC(=O)[C@H](Cc2ccccc2)NC1=O

Compound: C[C@@H]1NC(=O)[C@H](CC(N)=O)NC(=O)[C@@H]2Cc3ccccc3CN2C(=O)[C@H](CCCN=C(N)N)NC(=O)[C@@H](Cc2ccccc2)NC(=O)[C@H](Cc2c[nH]cn2)NC(=O)[C@@H](NC(=O)[C@@H](N)Cc2ccc(O)cc2)CC(=O)N([C@@H](Cc2ccc(O)cc2)C(N)=O)[C@@](C)(C(=O)O)NC(=O)[C@H](Cc2ccccc2)NC1=O
- EC50 (Melanocortin receptor 3): 3.4 µM
- Selectivity ratio (Mus musculus): 13

- EC50 (Melanocortin receptor 5): > 100 µM
- EC50 (Melanocortin receptor 3): > 100 µM
Compound: C[C@@H]1NC(=O)[C@H](CC(N)=O)NC(=O)[C@H](Cc2ccccc2)NC(=O)[C@H](Cc2ccccc2)NC(=O)[C@H](CCCNC(=N)N)NC(=O)[C@@H](NC(=O)[C@@H](N)Cc2ccc(O)cc2)CSSC[C@@H](C(=O)N[C@@H](Cc2ccc(O)cc2)C(N)=O)NC(=O)[C@H](Cc2ccccc2)NC1=O (H-YCRFFNAFCY-NH2; disulfide 2-9)

Compound: C[C@@H]1NC(=O)[C@H](CC(N)=O)NC(=O)[C@H](Cc2ccc3ccccc3c2)NC(=O)[C@H](CCCN=C(N)N)NC(=O)[C@@H](Cc2ccccc2)NC(=O)[C@H](Cc2c[nH]cn2)NC(=O)[C@@H](NC(=O)[C@@H](N)Cc2ccc(O)cc2)CC(=O)N([C@@H](Cc2ccc(O)cc2)C(N)=O)[C@@](C)(C(=O)O)NC(=O)[C@H](Cc2ccccc2)NC1=O
- EC50 (Melanocortin receptor 3): 0.00556 µM
- Selectivity ratio (Mus musculus): 21

- pA2 [6]: 7.2
Compound: C[C@@H]1NC(=O)[C@H](CC(N)=O)NC(=O)[C@H](Cc2c[nH]c3ccccc23)NC(=O)[C@H](CCCN=C(N)N)NC(=O)[C@@H](Cc2ccccc2)NC(=O)[C@@H]2CCCN2C(=O)[C@@H](NC(=O)[C@@H](N)Cc2ccc(O)cc2)CC(=O)N([C@@H](Cc2ccc(O)cc2)C(N)=O)[C@@](C)(C(=O)O)NC(=O)[C@H](Cc2ccccc2)NC1=O

Compound: C[C@@H]1NC(=O)[C@H](CC(N)=O)NC(=O)[C@H](Cc2c[nH]c3ccccc23)NC(=O)[C@H](CCCN=C(N)N)NC(=O)[C@@H](Cc2ccc(-c3ccccc3)cc2)NC(=O)[C@H](Cc2c[nH]cn2)NC(=O)[C@@H](NC(=O)[C@@H](N)Cc2ccc(O)cc2)CC(=O)N([C@@H](Cc2ccc(O)cc2)C(N)=O)[C@@](C)(C(=O)O)NC(=O)[C@H](Cc2ccccc2)NC1=O
- EC50 (Melanocortin receptor 3): 0.033 µM
- Selectivity ratio (Mus musculus): 58

Compound: C[C@@H]1NC(=O)[C@H](CC(N)=O)NC(=O)[C@@H]2CCCN2C(=O)[C@H](CCCNC(=N)N)NC(=O)[C@@H](Cc2ccccc2)NC(=O)[C@H](Cc2c[nH]cn2)NC(=O)[C@@H](NC(=O)[C@@H](N)Cc2ccc(O)cc2)CC(=O)NC[C@@H](C(=O)N[C@@H](Cc2ccc(O)cc2)C(N)=O)NC(=O)[C@H](Cc2ccccc2)NC1=O
- EC50 (Melanocortin receptor 5): 0.7 µM
- EC50 (Melanocortin receptor 4): 7.2 µM
- EC50 [5]: 1 µM

- pA2 [3]: 8.8
- pA2 [7]: 9.4
Compound: C[C@@H]1NC(=O)[C@H](CC(N)=O)NC(=O)[C@H](Cc2c[nH]c3ccccc23)NC(=O)[C@H](CCCN=C(N)N)NC(=O)[C@@H](Cc2ccc(I)cc2)NC(=O)[C@H](Cc2c[nH]cn2)NC(=O)[C@@H](NC(=O)[C@@H](N)Cc2ccc(O)cc2)CC(=O)N([C@@H](Cc2ccc(O)cc2)C(N)=O)[C@@](C)(C(=O)O)NC(=O)C(Cc2ccccc2)NC1=O (stereo in doubt)

Compound: C[C@@H]1NC(=O)[C@H](CC(N)=O)NC(=O)[C@H](C)NC(=O)[C@H](CCCNC(=N)N)NC(=O)[C@@H](Cc2ccccc2)NC(=O)[C@H](Cc2c[nH]cn2)NC(=O)[C@@H](NC(=O)[C@@H](N)Cc2ccc(O)cc2)CC(=O)NC[C@@H](C(=O)N[C@@H](Cc2ccc(O)cc2)C(N)=O)NC(=O)[C@H](Cc2ccccc2)NC1=O
- EC50 (Melanocortin receptor 5): 0.0501 µM
- EC50 (Melanocortin receptor 4): 0.71 µM
- EC50 [5]: 0.35 µM

Compound: C[C@@H]1NC(=O)[C@H](CC(N)=O)NC(=O)[C@@H](Cc2ccc3ccccc3c2)NC(=O)[C@H](CCCN=C(N)N)NC(=O)[C@@H](Cc2ccccc2)NC(=O)[C@H](Cc2c[nH]cn2)NC(=O)[C@@H](NC(=O)[C@@H](N)Cc2ccc(O)cc2)CC(=O)N([C@@H](Cc2ccc(O)cc2)C(N)=O)[C@@](C)(C(=O)O)NC(=O)[C@H](Cc2ccccc2)NC1=O
- EC50 (Melanocortin receptor 3): 0.0065 µM
- Selectivity ratio (Mus musculus): 10

Compound: C[C@@H]1NC(=O)[C@H](CC(N)=O)NC(=O)[C@H](Cc2c[nH]c3ccccc23)NC(=O)[C@H](CCCN=C(N)N)NC(=O)[C@@H](Cc2ccccc2)NC(=O)[C@H](Cc2c[nH]cn2)NC(=O)[C@@H](NC(=O)[C@@H](N)Cc2ccc(O)cc2)CC(=O)N([C@@H](Cc2ccc(O)cc2)C(N)=O)[C@@](C)(C(=O)O)NC(=O)[C@@H](Cc2ccccc2)NC1=O
- EC50 (Melanocortin receptor 3): 0.014 µM
- Selectivity ratio (Mus musculus): 21

- pA2 [8]: 6.8
Compound: C[C@@H]1NC(=O)[C@H](CC(N)=O)NC(=O)[C@H](Cc2ccccc2)NC(=O)[C@H](Cc2ccccc2)NC(=O)[C@H](CCCN=C(N)N)NC(=O)[C@@H](NC(=O)[C@@H](N)Cc2ccc(O)cc2)CSSC[C@@H](C(=O)N[C@@H](Cc2ccc(O)cc2)C(N)=O)NC(=O)[C@H](Cc2ccccc2)NC1=O (H-YCRFFNAFCY-NH2; disulfide 2-9)
